The term IC50 denotes the concentration at which inhibition is half-maximal.

Read-outs that look alike come from different tables or passages of the source.

The target of one experiment is T1, human haspin kinase (Homo sapiens, UniProt Q8TF76).
T1 sequence (Q8TF76 1-798): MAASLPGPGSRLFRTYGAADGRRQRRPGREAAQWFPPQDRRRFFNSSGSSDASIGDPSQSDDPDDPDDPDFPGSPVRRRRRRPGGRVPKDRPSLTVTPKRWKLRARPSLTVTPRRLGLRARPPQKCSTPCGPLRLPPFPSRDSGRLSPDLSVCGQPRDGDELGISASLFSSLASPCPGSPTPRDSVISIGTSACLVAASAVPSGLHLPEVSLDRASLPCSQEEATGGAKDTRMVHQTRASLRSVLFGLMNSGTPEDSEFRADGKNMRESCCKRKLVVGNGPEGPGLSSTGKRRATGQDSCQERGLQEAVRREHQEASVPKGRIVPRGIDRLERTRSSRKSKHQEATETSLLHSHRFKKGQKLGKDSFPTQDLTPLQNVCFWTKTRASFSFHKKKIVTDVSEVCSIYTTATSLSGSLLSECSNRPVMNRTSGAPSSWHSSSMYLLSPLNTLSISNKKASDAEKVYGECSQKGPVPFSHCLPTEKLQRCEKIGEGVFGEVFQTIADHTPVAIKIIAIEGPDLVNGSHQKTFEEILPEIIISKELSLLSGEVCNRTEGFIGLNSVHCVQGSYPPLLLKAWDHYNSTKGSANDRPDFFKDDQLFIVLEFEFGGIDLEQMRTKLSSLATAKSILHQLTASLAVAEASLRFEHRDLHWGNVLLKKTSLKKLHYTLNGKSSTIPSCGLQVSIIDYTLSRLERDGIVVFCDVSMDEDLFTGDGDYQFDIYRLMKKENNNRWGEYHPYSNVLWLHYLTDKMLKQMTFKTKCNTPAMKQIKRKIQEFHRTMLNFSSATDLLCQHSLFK
Briefly: haspin kinase TR-FRET assay. It is filed as biochemical. The procedure, abridged: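 Human haspin activity measured by TR-FRET at varying test compound concentrations to give IC50, using the HTS format: histone H3 peptide substrate, with phosphorylated product (H3T3ph) detected by a europium-labelled phosphospecific monoclonal antibody. For the selectivity ratio, DYRK2 was assayed by 33P incorporation into Woodtide peptide with human N-terminal GST-fused DYRK2 and γ33P-ATP.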

A further experiment concerns the target T2, human DYRK2 (Homo sapiens, UniProt Q92630).
T2 sequence (Q92630 1-601): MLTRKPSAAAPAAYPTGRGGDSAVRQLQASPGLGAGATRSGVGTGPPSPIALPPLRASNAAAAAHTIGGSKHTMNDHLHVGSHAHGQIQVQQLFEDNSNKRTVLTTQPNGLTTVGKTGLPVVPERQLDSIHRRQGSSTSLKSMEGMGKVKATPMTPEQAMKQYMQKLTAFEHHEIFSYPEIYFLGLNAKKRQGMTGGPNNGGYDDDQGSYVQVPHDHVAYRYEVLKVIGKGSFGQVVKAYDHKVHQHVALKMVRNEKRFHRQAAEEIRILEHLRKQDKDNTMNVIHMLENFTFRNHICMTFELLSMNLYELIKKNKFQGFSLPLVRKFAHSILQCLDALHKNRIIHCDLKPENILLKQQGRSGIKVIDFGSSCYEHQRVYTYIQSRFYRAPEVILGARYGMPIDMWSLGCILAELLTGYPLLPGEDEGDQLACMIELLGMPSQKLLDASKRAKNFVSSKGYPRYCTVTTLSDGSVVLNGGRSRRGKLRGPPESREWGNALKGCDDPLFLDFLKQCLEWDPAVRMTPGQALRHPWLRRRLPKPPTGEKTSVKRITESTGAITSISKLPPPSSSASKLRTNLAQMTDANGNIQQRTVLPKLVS
Put plainly: DYRK2 kinase 33P-incorporation into Woodtide peptide. It is filed as biochemical. To be noted: read-out: IC50 DYRK2, Woodtide substrate.

Where [1] appears, read: read-out: IC50 haspin, TR-FRET assay.

For the compound `COc1ccc2nc3ccc(OC)cc3c(SCCCN3C(=O)c4ccccc4C3=O)c2c1` [Compound 41], the IC50 at human haspin kinase (setting [1]) was 2100 nM.
With `COc1ccc2nc3ccc(Cl)cc3c(SCCCN)c2c1` [Compound 33], the half-inhibitory concentration (IC50) is 9900 nM on human DYRK2, 55 nM on human haspin kinase (setting [1]) and below 60 nM at human haspin kinase (read-out: haspin IC50). In addition, at human haspin kinase (ratio of IC50 values), the “selectivity for haspin over DYRK2” value was found to be 180 fold.

These data come from PMC2923816 (Bioorganic & medicinal chemistry letters, 2010).
